SMILES strings stand for the structures.

The results in this text go back to ChEMBL document CHEMBL4138274, “Multiflorumisides A-G, Dimeric Stilbene Glucosides with Rare Coupling Patterns from the Roots of Polygonum multiflorum” (J Nat Prod, 2018).

Data set [1] relates to RAW264.7. Kind of data set: Antiinflammatory activity in mouse RAW264.7 cells assessed as inhibition of LPS-stimulated nitric oxide production at 20 uM after 48 hrs by Griess assay relative to control. Type of data set: functional. Conditions: RAW264.7, 48 h. In short, it runs like this: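 RAW264.7 cells seeded at 4 × 10^4 per well, held 2 h at 37 °C in humidified 5% CO2, then exposed to LPS (200 ng/mL) plus serially diluted test compound for 48 h at 37 °C. Supernatant was mixed 1:1 with Griess reagent, incubated 15 min, and absorbance read at 540 nm as a nitrite measure.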

The test system of data set [2] is RAW264.7. The data set is described as follows: Cytotoxicity against LPS-stimulated mouse RAW264.7 cells assessed as effect on cell viability at 20 uM after 48 hrs by MTT assay. Conditions: raw264.7, 48 h. The data set is classed as cell-based. In short, it runs like this: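 Viability by MTT on RAW264.7 cells seeded at 4 × 10^4 per well and held 2 h at 37 °C in humidified 5% CO2. Cells were then treated for 48 h at 37 °C with LPS (200 ng/mL) together with serially diluted test compound.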

`OC[C@H]1O[C@@H](Oc2c(O)cc(O)cc2[C@@H]2[C@@H](c3ccc(O)cc3)[C@H](c3ccc(O)cc3)[C@H]2c2cc(O)cc(O)c2O[C@@H]2O[C@H](CO)[C@@H](O)[C@H](O)[C@H]2O)[C@H](O)[C@@H](O)[C@@H]1O`: the inhibition at 20 µM with RAW264.7 [1] came to 22%. The Activity entry in the data set with RAW264.7 [2] is “Non-Toxic”.

As to `OC[C@H]1O[C@@H](Oc2c(O)cc(O)cc2[C@H]2[C@H](c3ccc(O)cc3)[C@H](c3cc(O)cc(O)c3O[C@@H]3O[C@H](CO)[C@@H](O)[C@H](O)[C@H]3O)[C@H]2c2ccc(O)cc2)[C@H](O)[C@@H](O)[C@@H]1O`, the inhibition at 20 µM with RAW264.7 [1] was 22.4%. The Activity entry in the data set with RAW264.7 [2] is recorded as “Non-Toxic”.

In the case of `OC[C@H]1O[C@@H](Oc2c(O)cc(O)cc2[C@H]2[C@H](c3ccc(O)cc3)[C@@H](c3cc(O)cc(O)c3O[C@@H]3O[C@H](CO)[C@@H](O)[C@H](O)[C@H]3O)[C@@H]2c2ccc(O)cc2)[C@H](O)[C@@H](O)[C@@H]1O`, the inhibition at 20 µM in the data set with RAW264.7 [1] amounted to 16.7%. Also, the Activity result in the data set with RAW264.7 [2] was “Non-Toxic”.

In the case of `OC[C@H]1O[C@@H](Oc2c(O)cc(O)cc2[C@H]2[C@H](c3ccc(O)cc3)c3c(O)cc(O)c(O[C@@H]4O[C@H](CO)[C@@H](O)[C@H](O)[C@H]4O)c3C[C@H]2c2ccc(O)cc2)[C@H](O)[C@@H](O)[C@@H]1O`, the Activity entry with RAW264.7 [2] is recorded as “Non-Toxic”.

In the case of `OC[C@H]1O[C@@H](Oc2c(O)cc(O)cc2[C@@H]2[C@@H](c3ccc(O)cc3)c3c(O)cc(O)c(O[C@@H]4O[C@H](CO)[C@@H](O)[C@H](O)[C@H]4O)c3C[C@H]2c2ccc(O)cc2)[C@H](O)[C@@H](O)[C@@H]1O`, the Activity entry in the data set with RAW264.7 [2] is listed as “Non-Toxic”.

For the molecule `C[C@@H]1C[C@H]2[C@@H]3CCC4=CC(=O)C=C[C@]4(C)[C@@]3(F)[C@@H](O)C[C@]2(C)[C@@]1(O)C(=O)CO` [DEXAMETHASONE], the inhibition at 20 µM with RAW264.7 [1] came out at 60.9%.

Turning to `OC[C@H]1O[C@@H](Oc2c(O)cc(O)cc2[C@H]2[C@@H](c3ccc(O)cc3)c3c(O)cc(O)c(O[C@@H]4O[C@H](CO)[C@@H](O)[C@H](O)[C@H]4O)c3C[C@@H]2c2ccc(O)cc2)[C@H](O)[C@@H](O)[C@@H]1O`, the Activity entry with RAW264.7 [2] is given as “Non-Toxic”.

`OC[C@H]1O[C@@H](Oc2c(O)cc(O)cc2[C@@H]2[C@@H](c3ccc(O)cc3)[C@@H](c3ccc(O)cc3)[C@@H]2c2cc(O)cc(O)c2O[C@@H]2O[C@H](CO)[C@@H](O)[C@H](O)[C@H]2O)[C@H](O)[C@@H](O)[C@@H]1O`: in the data set with RAW264.7 [1], the inhibition at 20 µM stood at 16.8%. In the data set with RAW264.7 [2], the Activity result is reported as “Non-Toxic”.
